These results are taken from PubChem BioAssay.

The source made the active and inactive calls.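 How the source made its calls, unless noted: active means fluorescence slope after compound addition differing from the mean of all tested samples at 99.7% confidence, mostly higher but some lower; inactive means the rest.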

Assay [1] can be described thus: inhibitors of TNFa-induced NFkB p65 translocation, primary screen, imaging, HUVEC, MLSMR starter and 10KST1 sets (AID 438;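 active means inhibition above 20% together with a positive visual image hit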;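 further: compound added about 3h40 before a 20 min TNFalpha stimulation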;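 on inhibition: signal is the nuclear over cytoplasmic p65 intensity ratio per well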). The conditions noted are these: HUVEC TNFa-induced p65 nuclear translocation; cell count: measured here: nuclei count (cytotoxicity indicator), at 2.08 µM; inhibition: at 2 µM, stronger effect = higher value, 0% TNFa-plus-vehicle, 100% no-TNFa wells.
The nature of assay [2]: inhibitors of mutant huntingtin aggregation, primary screen, imaging, exon1htt(103Q)mCFP cells, high-content imaging (AID 483;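 active means visual image review flags a hit and inhibition of aggregation exceeds 20%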;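 further: compound exposure lasted 3 days before fixation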;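 on nuclei count: percent of the per-plate median nuclei count of sample wells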). The conditions noted are these: exon1htt(103Q)mCFP cell line, aggregate imaging, at 2 µM; inhibition of aggregation: stronger effect = higher value; nuclei count: measured here: cell count, toxicity.
Assay [3] can be described thus: inhibitors of E-selectin induction by TNFa, primary screen, imaging, HUVEC, immunofluorescence, MLSMR starter and 10KST1 sets (AID 487;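 active means visually confirmed hit in the image check and inhibition above 20%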;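 on inhibition: signal is fraction of cell area covered by stained E-selectin grains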;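 on nuclei count: 100% = median nuclei count of all wells on the same plate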). The settings on record: HUVEC TNFalpha-induced E-selectin immunofluorescence imaging, at 2 µM; inhibition: stronger effect = higher value; nuclei count: measured here: cell number, toxicity.
Assay [4] concerns the target Voltage-gated potassium channel subunit beta-2 (Rattus norvegicus) (UniProt P62483). Put plainly: KvBeta enzyme negative modulators, primary screen, biochemical, NADPH fluorescence (AID 622;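 active means fluorescence slope higher than the sample average by over 3 SD, cut at about -0.22 in these data, passing the limit was not always enough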;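 further: slope of raw intensity against log time taken from 70 to 1610 s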). The settings on record: recombinant KvBeta, 4-cyanobenzaldehyde reduction, at 10 µM, stronger effect = higher value.
Assay [5] shares this target. Put plainly: KvBeta positive modulators, primary screen, biochemical, NADPH fluorescence (AID 623;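 active means NADPH fluorescence slope more negative than the mean of all samples by about 3 SD, 99.7% confidence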;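 further: fluorescence intensity change per second fitted from 20 to 320 s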). The conditions noted are these: Recombinant KvBeta, NADPH fluorescence decrease slope, 10 min; at 10 µM; stronger effect = lower value.
Assay [6] has as its target Muscarinic acetylcholine receptor M4 (Homo sapiens) (UniProt P08173). The assay can be described thus: compounds altering M4/GIRK thallium flux, either direction, primary screen, M4 allosteric agonist project, cell-based, HEK293 M4/GIRK, BTC-AM (AID 625).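 Further: thallium influx through GIRK channels coupled to M4 in HEK293 cells with BTC-AM dye.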 The settings on record: at 10 µM, actives lie on both sides. In a few lines:
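Material: HEK293 cells with M4 receptor and GIRK channels; Times: cells overnight at 37 °C, BTC-AM loading 1 h, reads 2 min total; Technique: kinetic BTC-AM fluorescence sampled at 1 Hz, 10 s pre-addition baseline; Read-out basis: slope over 15–24 s of trace normalized to starting intensity; Controls: carbachol positive, DMSO negative.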

Assay [7] can be described thus: inhibitors of Sendai virus-induced IRF3 signaling, primary screen, TLR/RLR signaling modifier project, cell-based, Sendai virus stimulus, luciferase, 10K MLSCN set (AID 602276;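 active means inhibition at or above 50% at 10 µM; inactive means inhibition below 50%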;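 further: firefly luciferase from ISG56 promoter only with Renilla not read in this screen; 0% = Sendai virus plus DMSO and 100% = medium plus DMSO without virus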). The conditions noted are these: HEK293 RL24 IRF3 luciferase reporter, at 10 µM, stronger effect = higher value. A general note: Reporter assays use an easily measured gene product as a stand-in for the process of interest.

Assay [8] is described as follows: inhibitors of poly I:C-induced TLR3 signaling, primary screen, cell-based, poly I:C stimulus, luciferase, 10K MLSCN set (AID 602277;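 active means inhibition of the reporter signal at or above 50%; inactive means inhibition below 50%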). The conditions noted are these: HEK293-TLR3 RL24 IRF3 luciferase reporter, at 10 µM, stronger effect = higher value.

Sequence of Voltage-gated potassium channel subunit beta-2 (Rattus norvegicus) (P62483 whole entry, looked up): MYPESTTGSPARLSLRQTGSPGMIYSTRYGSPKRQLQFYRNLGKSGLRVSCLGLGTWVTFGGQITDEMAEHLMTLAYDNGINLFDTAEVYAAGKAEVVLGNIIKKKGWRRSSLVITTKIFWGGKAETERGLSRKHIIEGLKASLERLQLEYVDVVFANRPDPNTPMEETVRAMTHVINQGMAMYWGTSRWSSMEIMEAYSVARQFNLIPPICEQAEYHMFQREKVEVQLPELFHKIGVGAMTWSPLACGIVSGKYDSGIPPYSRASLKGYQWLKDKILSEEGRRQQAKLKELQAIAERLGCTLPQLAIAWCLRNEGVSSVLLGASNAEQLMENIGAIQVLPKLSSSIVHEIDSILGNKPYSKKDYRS
Sequence of Muscarinic acetylcholine receptor M4 (Homo sapiens) (P08173 whole entry, looked up): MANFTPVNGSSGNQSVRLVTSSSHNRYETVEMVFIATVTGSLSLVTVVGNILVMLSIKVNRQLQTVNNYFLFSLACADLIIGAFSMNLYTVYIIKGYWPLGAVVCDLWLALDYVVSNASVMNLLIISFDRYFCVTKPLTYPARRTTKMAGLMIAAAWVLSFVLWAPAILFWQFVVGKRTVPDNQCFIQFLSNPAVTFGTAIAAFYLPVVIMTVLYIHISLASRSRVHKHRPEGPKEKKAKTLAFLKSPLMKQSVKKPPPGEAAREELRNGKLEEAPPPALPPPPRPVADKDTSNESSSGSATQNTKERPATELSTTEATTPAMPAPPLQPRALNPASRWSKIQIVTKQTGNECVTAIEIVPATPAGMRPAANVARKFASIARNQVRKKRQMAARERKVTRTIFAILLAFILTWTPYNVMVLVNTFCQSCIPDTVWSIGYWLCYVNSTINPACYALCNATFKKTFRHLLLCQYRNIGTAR

Turning to `CN(C(=O)CSc1nc2c(c(=O)[nH]1)CCCC2)C1CCCCC1`, the cell count in assay [1] was determined as 820. Also, the inhibition was -0.9% (inactive) in assay [1], -253% (inactive) in assay [3], 4.83% (inactive) in assay [7] and 18.3% (inactive) in assay [8]. Further, the inhibition of aggregation in assay [2] is -33.2% (inactive). The nuclei count came to 117% in assay [2] and 120% in assay [3]. For the same molecule, the fluorescence slope in assay [4] is -0.504 (inactive); in assay [6], 0.00553 (inactive). In addition, the NADPH fluorescence slope in assay [5] was 4e-05 (inactive).

Regarding `CCOc1ccc2cc(C#N)c(SCC(=O)N3CCCC3)nc2c1`, in assay [1], the cell count stood at 451. Moreover, the inhibition in assay [1] was -6.5% (inactive); in assay [3] it was -32% (inactive); in assay [7] it was -13.8% (inactive); in assay [8], -15.2% (inactive). In addition, in assay [2], the inhibition of aggregation was 3.1% (inactive). Further, the figures for the nuclei count in assay [2] and in assay [3] were 99.8% and 109%, respectively. The fluorescence slope in assay [4] is -0.551 (inactive); in assay [6], 0.00682 (inactive). Besides, the NADPH fluorescence slope in assay [5] is -5.2e-05 (inactive).

On to `CC1CN(CC(O)COc2ccc(C(C)C)cc2)CC(C)O1` (centres undefined), for which the cell count in assay [1] is 812. Moreover, the inhibition in assay [1] is -4.8% (inactive); in assay [3] it was -54.5% (inactive); in assay [7] it was -56.4% (inactive); in assay [8] it was 98.7% (active). Further, in assay [2], the inhibition of aggregation is 7.5% (inactive). The nuclei count in assay [2] came out at 120%; in assay [3], 140%. Moreover, the figures for the fluorescence slope in assay [4] and in assay [6] were -0.534 (inactive) and 0.0054 (inactive), respectively. Besides, in assay [5], the NADPH fluorescence slope is -0.000138 (inactive).

`Cc1nc(N2CCOCC2)[nH]c(=O)c1CCC(C)C`: the cell count in assay [1] turned out to be 417. Also, the inhibition in assay [1] was -3.4% (inactive); in assay [3], 28.7% (inactive); in assay [7], 15.6% (inactive); in assay [8], 21.2% (inactive). For the same molecule, the inhibition of aggregation in assay [2] was 6.3% (inactive). Further, the results for the nuclei count in assay [2] and in assay [3] were 107% and 57.6%, respectively. Also, the fluorescence slope was -0.4 (inactive) in assay [4] and 0.0057 (inactive) in assay [6]. For the same molecule, the NADPH fluorescence slope in assay [5] is 2.6e-05 (inactive).

Consider `CC1CCN(CCC(=O)Nc2ccc(Br)cc2)CC1`, for which the cell count in assay [1] was 612. Besides, the inhibition in assay [1] is 7.4% (inactive); in assay [3], 88.6% (active); in assay [7] it was 14% (inactive); in assay [8], 19.3% (inactive). Further, the inhibition of aggregation in assay [2] is -13.6% (inactive). Also, the values for the nuclei count in assay [2] and in assay [3] were 99.8% and 179%, respectively. Further, the fluorescence slope in assay [4] is -0.42 (inactive); in assay [6], 0.00434 (inactive). Moreover, the NADPH fluorescence slope in assay [5] is 2.4e-06 (inactive).

Regarding `CCc1cc(-c2[nH]ncc2-c2ccc3c(c2)OCO3)c(O)cc1O`, in assay [1], the cell count was 511. In addition, the inhibition in assay [1] was 0.5% (inactive); in assay [3], -11.5% (inactive); in assay [7], 14% (inactive); in assay [8] it was -66.6% (inactive). Also, in assay [2], the inhibition of aggregation is 26% (inactive). For the same molecule, the values for the nuclei count in assay [2] and in assay [3] were 97.8% and 111%, respectively. Further, the figures for the fluorescence slope in assay [4] and in assay [6] were -0.572 (inactive) and 0.00533 (inactive), respectively. Also, the NADPH fluorescence slope in assay [5] is 3.5e-05 (inactive).

`CC(=O)Nc1ccc(Cl)c(C(N)=O)c1`: the cell count in assay [1] worked out at 445. Besides, the inhibition is -0.6% (inactive) in assay [1], -97.8% (inactive) in assay [3], 19.4% (inactive) in assay [7] and 23.4% (inactive) in assay [8]. In assay [2], the inhibition of aggregation was -12.1% (inactive). Moreover, the nuclei count in assay [2] worked out at 94.4%; in assay [3], 113%. Further, the fluorescence slope in assay [4] was -0.581 (inactive); in assay [6] it was 0.00404 (inactive). Moreover, in assay [5], the NADPH fluorescence slope is -7.9e-05 (inactive).

Take `CC1(C)Cc2noc(N)c2C(C)(C)N1O`: the cell count in assay [1] turned out to be 762. Moreover, the inhibition is -11.6% (inactive) in assay [1], -81.1% (inactive) in assay [3], 13.8% (inactive) in assay [7] and 22.1% (inactive) in assay [8]. Besides, in assay [2], the inhibition of aggregation was -36.8% (inactive). Besides, the nuclei count was determined as 118% in assay [2] and 110% in assay [3]. In addition, the fluorescence slope in assay [4] is -0.39 (inactive); in assay [6], 0.00626 (inactive). The NADPH fluorescence slope in assay [5] was 4.7e-05 (inactive).

As to `CN1CCN(CCCNC(=O)C2CC(=O)N(C3CCCCC3)C2)CC1` (centres undefined), the cell count in assay [1] was 259. For the same molecule, the inhibition was -1.7% (inactive) in assay [1], 15.5% (inactive) in assay [3], 14.4% (inactive) in assay [7] and 13.7% (inactive) in assay [8]. Further, the inhibition of aggregation in assay [2] is 2.4% (inactive). Also, the nuclei count in assay [2] worked out at 98%; in assay [3] it was 89.4%. Further, the fluorescence slope in assay [4] was -0.548 (inactive); in assay [6] it was 0.00645 (inactive). The NADPH fluorescence slope in assay [5] was -4.3e-05 (inactive).

With `CCCn1c(=N)n(CCOc2ccc(OC)cc2)c2ccccc21`, the cell count in assay [1] stood at 665. Also, the inhibition was 21.3% (inactive) in assay [1], 15.1% (inactive) in assay [3], 20.2% (inactive) in assay [7] and 15.4% (inactive) in assay [8]. The inhibition of aggregation in assay [2] was 5.9% (inactive). Besides, the nuclei count in assay [2] is 92.6%; in assay [3], 139%. The fluorescence slope was -0.466 (inactive) in assay [4] and 0.00387 (inactive) in assay [6]. Besides, in assay [5], the NADPH fluorescence slope is -4.2e-05 (inactive).

Turning to `COc1cc(C)nc(NS(=O)(=O)c2ccc(C)cc2)n1`, the cell count in assay [1] turned out to be 399. In addition, the inhibition in assay [1] is 3.9% (inactive); in assay [3] it was -45.6% (inactive); in assay [7] it was 20.8% (inactive); in assay [8], 23% (inactive). In addition, the inhibition of aggregation in assay [2] was -0.3% (inactive). For the same molecule, the values for the nuclei count in assay [2] and in assay [3] were 97.2% and 109%, respectively. Besides, the fluorescence slope is -0.563 (inactive) in assay [4] and 0.00648 (inactive) in assay [6]. In addition, the NADPH fluorescence slope in assay [5] is -2.7e-05 (inactive).

On to `Cc1cc(C)nc(N2CCCC(C(=O)Nc3ccc4c(c3)OCO4)C2)n1` (centres undefined), for which, in assay [1], the cell count worked out at 563. In addition, the inhibition in assay [1] is -19.4% (inactive); in assay [3] it was 7.1% (inactive); in assay [7] it was -3.52% (inactive); in assay [8], -3.39% (inactive). Besides, in assay [2], the inhibition of aggregation is 15.3% (inactive). The nuclei count was 71.5% in assay [2] and 95.8% in assay [3]. In addition, the figures for the fluorescence slope in assay [4] and in assay [6] were -0.279 (inactive) and 0.0054 (inactive), respectively. The NADPH fluorescence slope in assay [5] was 4.9e-06 (inactive).

Turning to `COc1ccc(CN(C)CC(=O)c2c(N)n(Cc3ccccc3)c(=O)n(C)c2=O)c(OC)c1`, the cell count in assay [1] was determined as 459. Besides, the inhibition is -21.4% (inactive) in assay [1], 2.2% (inactive) in assay [3], 17.1% (inactive) in assay [7] and 24.3% (inactive) in assay [8]. Besides, in assay [2], the inhibition of aggregation is -15.1% (inactive). In addition, the values for the nuclei count in assay [2] and in assay [3] were 103% and 98.3%, respectively. For the same molecule, the fluorescence slope in assay [4] was -0.579 (inactive); in assay [6], 0.00645 (inactive). Further, the NADPH fluorescence slope in assay [5] is -1.3e-05 (inactive).

On to `Cc1ccc(C(=O)Nc2nc3c(s2)CCCC3)o1`, for which the cell count in assay [1] amounted to 341. Further, the inhibition in assay [1] was -4% (inactive); in assay [3], -96.9% (inactive); in assay [7], -30.4% (inactive); in assay [8], -89.5% (inactive). Further, the inhibition of aggregation in assay [2] is -8.3% (inactive). Moreover, the results for the nuclei count in assay [2] and in assay [3] were 101% and 120%, respectively. Also, the fluorescence slope was -0.561 (inactive) in assay [4] and 0.00262 (inactive) in assay [6]. For the same molecule, the NADPH fluorescence slope in assay [5] is -4.4e-05 (inactive).

Broadly, the inhibition is the change of the read-out against control, counted positive when it falls.
